# Scp-1 inhibitor – Scp-1 (human) phosphatase inhibition; Q9GZU7; Recombinant Scp1, phosphopeptide, malachite green phosphate absorbance; inhibition, % at 20 µM; 0.88% of 340,000 active;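 active = inhibition above about 50% at 20 µM, limit read from the data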;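 also: plate controls were DMSO wells with enzyme for no effect and wells lacking enzyme for full effect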
# Target sequence (Q9GZU7 76-261 limits assumed): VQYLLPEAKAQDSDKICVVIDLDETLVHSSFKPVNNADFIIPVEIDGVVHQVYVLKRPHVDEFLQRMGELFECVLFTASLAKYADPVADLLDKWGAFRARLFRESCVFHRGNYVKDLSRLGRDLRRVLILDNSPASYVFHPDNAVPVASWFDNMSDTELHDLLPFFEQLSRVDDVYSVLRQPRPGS
#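 Material: truncated SCP-1 phosphatase (76-261aa) / Buffer or medium: 50 mM Tris acetate pH 5.5, 0.005% Tween-20, 10 mM MgCl2 / Compound dosing: one concentration, 20 µM, with 1.0% DMSO / Incubation: 45 min room-temperature reaction, 5 min colour, 30 min stabiliser / Detection: colorimetric free-phosphate detection, absorbance 630 nm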
# CSN inh – blocks human CSN-mediated cullin deneddylation; Purified CSN, SCF-Nedd8-OG deneddylation, fluorescence polarization; inhibition, % at 12.5 µM; Q92905; AID 651999; 0.38% of 360,000 active;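 active = pattern-corrected inhibition above about 35%, with an unprinted fluorescence ratio check between 0.5 and 1.5, limit read from the data, passing the limit was not always enough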;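 also: 0% = enzyme with substrate and 100% = substrate without enzyme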
# Target sequence (Q92905 whole entry, looked up, one chain of several): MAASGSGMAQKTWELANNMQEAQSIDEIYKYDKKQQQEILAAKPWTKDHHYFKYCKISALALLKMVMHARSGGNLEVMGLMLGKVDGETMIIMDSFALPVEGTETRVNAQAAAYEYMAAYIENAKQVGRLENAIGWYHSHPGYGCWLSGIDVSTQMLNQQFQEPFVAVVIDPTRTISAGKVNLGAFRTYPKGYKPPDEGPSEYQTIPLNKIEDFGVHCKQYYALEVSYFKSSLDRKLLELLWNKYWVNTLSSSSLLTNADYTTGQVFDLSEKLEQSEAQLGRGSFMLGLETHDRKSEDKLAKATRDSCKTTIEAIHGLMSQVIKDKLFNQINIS
#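 Test system: Human Csn5 produced in HEK293T cells | Compound: 12.5 µM single point | Times: 90 min, room temperature | Signal: Fluorescence polarization readout | Read-out basis: % inhibition of substrate cleavage by Csn5 | Controls: no-enzyme wells high, enzyme-with-substrate wells low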
# STEP inh – blocks human striatal-enriched tyrosine phosphatase. P54829. recombinant STEP, OMFP fluorogenic substrate, fluorescence. inhibition, % at 20 µM. 0.25% of 360,000 active. AID 588621;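 active = inhibition at 20 µM, scaled per plate between control wells, above about 37%, limit read from the data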;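 also: 0% = DMSO with enzyme and substrate and 100% = substrate only without enzyme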
#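 Also added – OMFP at 25 µM · Test system – STEP tyrosine phosphatase · Technique – FITC-channel fluorescence of OMFP product · Schedule – 20 min at room temperature, dark · Evaluation – control-normalized % inhibition with plate pattern correction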
# DNMT1 inh – DNMT1 (human) enzyme inhibition. 0.83% of 360,000 active. AID 588458. inhibition (reported as % activation of signal), % at 10 µM. DNMT1 molecular beacon, Hinp1I cleavage, fluorescence. P26358; in the data active = inhibition above about 50%
# SUMO1-SIM PPI – modulators of human SUMO1-mediated protein-protein interactions; 0.33% of 360,000 active; inhibition, % at 20 µM; AID 602429; SUMO1 binding to a labelled peptide, TR-FRET, 1 h; P63165; in the data active = inhibition above about 37%
# Target sequence (P63165 whole entry, looked up): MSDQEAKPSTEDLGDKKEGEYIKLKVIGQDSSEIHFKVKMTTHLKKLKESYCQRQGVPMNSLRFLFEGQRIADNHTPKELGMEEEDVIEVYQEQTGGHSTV
# LMPTP inh – LMPTP (human) inhibition; 0.22% of 360,000 active; inhibition, % at 20 µM; recombinant LMPTP-A, OMFP fluorogenic substrate, fluorescence intensity;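 active = compounds that cut the enzyme signal by at least half of the control window in the single-dose screen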;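 also: plate controls were DMSO wells with enzyme plus substrate for no effect and substrate without enzyme for full effect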
#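 test system = LMPTP-A | amount = 0.625 nM LMPTP-A final | reagent = fluorogenic phosphatase substrate OMFP at 400 µM final | incubation = 50 min at room temperature | benchmarks = no-enzyme low control, uninhibited high control | medium = Bis-Tris pH 6.0, DTT, detergent | signal = fluorescence intensity of OMFP turnover product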
# Beacon interf DR – beacon fluorescence artifact, dose response counter-screen; shares compounds with DNMT1 inh; molecular beacon fluorescence, spectral interference counter-screen; IC50, µM; 200 tested, under 10 active; call rule not given here
# DNMT1 confirm – confirmation of human DNMT1 inhibitors; DNMT1 molecular beacon HinP1I cleavage, fluorescence; AID 602385; 8% of 2,300 active; shares compounds with DNMT1 inh; inhibition, % at 10 µM;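 active = average inhibition of at least 30% in the single-concentration confirmation test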
# Beacon interf – beacon fluorescence artifact counter-screen; shares compounds with DNMT1 inh; DNMT1 molecular beacon spectral interference counterscreen, fluorescence 485/520; activation (fluorescence interference), % at 10 µM; 1% of 2,300 active; AID 602387;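 active = activation of at least 30% at 10 µM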;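 also: DNMT1 catalytic domain with a HinP1I cleavage step and a FAM/dabcyl DNA beacon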
# * hit, by the source's call; . = not tested or not shown. The list is not random: actives were taken first. Their share in the collection is about 2%.
SMILES,Scp-1 inhibitor,CSN inh,STEP inh,DNMT1 inh,SUMO1-SIM PPI,LMPTP inh,DNMT1 confirm,Beacon interf,others
COc1cc(/C=N/NC(=O)c2ccccc2O)ccc1OC(=O)CC1SC(=O)NC1=O (stereo not drawn),-2,-2,0,3,-2,0,.,.,
O=C(CCN1CCc2ccccc21)c1ccc2c(c1)OCCO2,1,-1,2,54*,-10,25,2,1,
CC[n+]1c(/C=C/c2ccc(OC)c(OC)c2)ccc2ccccc21,23,-1,0,-1,-34,-1,.,.,
CC(=O)N1c2ccc(S(=O)(=O)N3CCCCC3)cc2CC1C(=O)NCc1cccc(Cl)c1 (stereo not drawn),1,2,-2,-5,-1,-2,.,.,
NC(=O)CSc1nnc(COc2ccccc2)n1N,1,-6,1,5,0,-2,.,.,
CC(C)[C@H](NC(=O)[C@H](Cc1ccccc1)n1c(=O)[nH]c2ccccc2c1=O)C(=O)N1CCC[C@@H]1C(=O)O,1,3,2,82*,3,1,-1,2,
COc1cc(NS(=O)(=O)c2ccc(NC(=S)NC(C)=O)cc2)nc(OC)n1,13,-1,2,54*,11,-2,2,2,
CCOC(=O)c1cc(-c2ccc([N+](=O)[O-])cc2)nc2c1c(=O)[nH]c(=O)n2Cc1ccccc1,-5,2,8,86*,19,1,3,1,
CCOC(=O)c1nn(-c2ccc(F)cc2)c(=O)cc1OCC(=O)Nc1ccc(OCC)cc1,-1,2,7,69*,36,1,80*,-1,Beacon interf DR=>99
O=C(CSc1ccc2ccccc2n1)Nc1nsc(-c2ccc(Cl)cc2)n1,0,54*,14,77*,43*,56*,1,-3,
CCCCCN(C(=O)CCC(=O)OCC(=O)NCCc1ccccc1)c1c(N)n(CCCC)c(=O)[nH]c1=O,.,-4,0,-1,0,-2,.,.,
COc1ccc(CN2C(=O)CN(S(C)(=O)=O)CC2(C)C(=O)NC(C)C)cc1OC (stereo not drawn),.,5,.,.,-3,-2,.,.,
O=C(Nc1ccccc1Br)C1CCN(S(=O)(=O)c2cccs2)CC1,-8,3,3,1,8,1,.,.,
Cc1ccc(-c2nc3ncccc3o2)cc1NC(=O)COc1ccccc1,-1,4,0,-1,5,1,.,.,
Cc1cc(N/N=C/c2ccc(O)cc2)nc(NS(=O)(=O)c2ccccc2)n1,48,5,41*,83*,14,18,1,-1,
Cn1ccc2c(N3c4ccccc4CCc4ccccc43)cc3c(c21)C1CCC3O1 (stereo not drawn),.,16,6,50*,-7,5,1,2,
CC(=O)Nc1ccc(S(=O)(=O)NCC(C)NS(=O)(=O)c2ccc(NC(C)=O)cc2)cc1 (stereo not drawn),-8,5,-4,-1,-1,-1,.,.,
CC(C)n1c(=S)[nH]c2scc(-c3cccs3)c2c1=O,45,30,3,80*,-1,15,14,-1,
CC(/C=N/NC(=O)c1ccccc1C)=C\c1ccccc1,-3,-4,-3,3,-12,0,.,.,
Cc1ccccc1NC(=O)CN1CCN(Cc2ccccc2)CC1,-4,-2,-4,79*,6,-1,1,5,
Cc1cc(C)cc(Nc2cc(=O)n(C3CCCCC3)c(=O)[nH]2)c1,-6,1,1,-10,-2,-1,.,.,
CCN1/C(=C\C=C2\C(=O)N(c3ccccc3)C(=S)N2C)Sc2ccccc21,14,3,7,55*,-20,16,2,0,
O=C1OC(c2cccs2)=N/C1=C/c1ccc(-c2cccc(C(=O)O)c2)o1,65*,28,16,85*,30,1,13,-1,
C=CCc1cccc(C=Nc2c[nH]c(=O)[nH]c2=O)c1O,-12,4,2,72*,-2,0,2,1,
CCOC(=O)c1cc(-c2ccc(F)cc2)n(CCC(=O)NC2CCN(Cc3ccccc3)CC2)c1C,-4,0,-2,0,2,-1,.,.,
SMILES,Scp-1 inhibitor,CSN inh,STEP inh,DNMT1 inh,SUMO1-SIM PPI,LMPTP inh,DNMT1 confirm,Beacon interf,others
CSCCC(NC(=O)COc1ccccc1)C(=O)N(C)Cc1c(F)cccc1Cl (stereo not drawn),.,1,-3,83*,0,-1,3,4,
O=C(COC(=O)c1ccccc1OCC(=O)Nc1ccc(Br)cc1)Nc1ccccc1,4,-5,-2,22,32,-1,.,.,
O=C(CSc1ccccc1F)NC(=O)NCc1ccco1,25,-6,2,9,2,0,.,.,
C=C(C)C(=O)Nc1cccc(C2=NOC3(C2)C[C@@H](C(N)=O)N(C(=O)/C=C/C=C/C)C3)c1 (stereo partly drawn),75*,22,11,105*,105*,0,90*,-3,Beacon interf DR=>99
COC(=O)C(CO)Nc1ncnc2onc(-c3ccc(F)cc3)c12 (stereo not drawn),-9,5,0,2,0,0,.,.,
c1coc(-c2ccc3nncn3c2)c1,.,43,28,102*,87*,5,76*,1,Beacon interf DR=>99
O=C(CSc1nc(C2CC2)nc2sc3c(c12)CCCC3)NCc1ccco1,0,3,-2,14,-1,-2,.,.,
Cc1ccc(NC(=O)c2ccc(NC(=O)c3ccccc3)cc2)cc1C,-8,-2,-2,57*,19,5,4,5,
O=C(O)CCCCCN1C(=O)/C(=C\c2cn(-c3ccccc3)nc2-c2cccs2)SC1=S,66*,10,2,85*,114*,5,44*,-5,Beacon interf DR=60*
Cc1c(CNCCc2ccccc2Cl)c(C(=O)O)c(C)n1-c1ccccc1,-4,3,-1,0,0,-1,.,.,
COc1ccc(NC(=O)CSc2ccc3c4c(cccc24)C(=O)c2ccccc2-3)cc1,-7,15,0,61*,-10,3,5,1,
O=C1C=C(Nc2ccc(O)cc2)CC(c2ccco2)C1 (stereo not drawn),-1,-5,-1,-8,0,0,.,.,
CC1=NN2C(=N)/C(=C\c3ccc(SCc4ccccc4)o3)C(=O)N=C2S1,20,8,5,64*,5,3,3,2,
COc1ccc(/C=C2/SC(=O)N(CCC(=O)Nc3ccccc3)C2=O)cc1OC,3,2,1,62*,-5,0,2,3,
CCCC(=O)Nc1ccc(-c2nc3cc(C)c(C)cc3o2)cc1,-3,3,-1,56*,-1,-2,-1,-5,
